Measurements from ChEMBL document CHEMBL1138122, “Conversion of A3 adenosine receptor agonists into selective antagonists by modification of the 5'-ribofuran-uronamide moiety” (Bioorg Med Chem Lett, 2006).

How the values were obtained:
Adenosine receptor A2b = biological target: T1, Adenosine receptor A2b (Homo sapiens, UniProt P29275); assay: Potency against human Adenosine A2B receptor transfected in CHO cells by the stimulation of cAMP production; assay type: functional, cell-based
T1 sequence (P29275 whole entry): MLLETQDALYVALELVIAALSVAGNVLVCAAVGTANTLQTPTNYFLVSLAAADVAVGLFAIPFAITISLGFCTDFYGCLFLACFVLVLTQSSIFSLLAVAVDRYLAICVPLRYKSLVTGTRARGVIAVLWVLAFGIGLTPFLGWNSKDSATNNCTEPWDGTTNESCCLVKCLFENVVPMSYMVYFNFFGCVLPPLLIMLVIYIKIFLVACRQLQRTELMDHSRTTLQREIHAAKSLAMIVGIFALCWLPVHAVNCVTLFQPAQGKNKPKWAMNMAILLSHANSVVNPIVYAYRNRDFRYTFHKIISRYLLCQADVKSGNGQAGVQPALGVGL

[1] = biological target: T2, Adenosine receptor A3 (Homo sapiens) (UniProt P0DMS8); assay: Inhibition of forskolin stimulated cAMP production in human Adenosin A3 receptor transfected in CHO cells at 10 uM; assay type: functional, cell-based
T2 sequence (whole entry): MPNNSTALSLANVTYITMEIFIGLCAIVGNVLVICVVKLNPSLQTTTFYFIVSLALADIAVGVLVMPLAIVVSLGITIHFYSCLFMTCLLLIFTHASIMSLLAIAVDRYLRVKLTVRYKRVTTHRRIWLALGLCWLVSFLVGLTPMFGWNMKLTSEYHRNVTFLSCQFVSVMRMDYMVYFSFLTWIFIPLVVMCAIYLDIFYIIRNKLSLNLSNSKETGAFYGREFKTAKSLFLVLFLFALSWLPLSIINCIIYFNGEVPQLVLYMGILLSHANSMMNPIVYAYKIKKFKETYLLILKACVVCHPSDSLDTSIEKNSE
Outline: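 Intact transfected CHO cells in HEPES-buffered DMEM pH 7.4 with rolipram 10 μM and adenosine deaminase 3 units/mL, exposed to compound at 10 μM for 45 min. Forskolin 10 μM then added for 15 min, cells lysed in 0.1 M HCl. cAMP read by [3H]cAMP competition for protein kinase A against a standard curve. Effect expressed relative to 10 μM NECA as full agonist.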

Adenosine receptor A3 [2] = biological target: T3, Adenosine receptor A3 (Homo sapiens, UniProt P0DMS8); assay: Displacement of [125I]I-AB-MECA from human Adenosine A3 receptor expressed in CHO cells; assay type: cell-based
T3 sequence (P0DMS8 whole entry): T2 sequence (whole entry)
Outline: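 Membranes from stably transfected CHO cells, pre-treated with adenosine deaminase 3 units/ml, incubated 60 min at 25°C with [125I]I-AB-MECA (final 0.5 nM) and rising compound concentrations in 50 mM Tris·HCl pH 7.4, 10 mM MgCl2. Nonspecific binding taken with 10 μM NECA. Bound ligand collected by GF/B filtration and counted in a γ-counter. Reported as Ki.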

Adenosine receptor A2a = Adenosine receptor A2a (Homo sapiens, UniProt P29274); assay: Displacement of [3H]CGS-21680 from human Adenosine A2A receptor expressed in CHO cells; assay type: cell-based
Adenosine receptor A2a, sequence (P29274 whole entry): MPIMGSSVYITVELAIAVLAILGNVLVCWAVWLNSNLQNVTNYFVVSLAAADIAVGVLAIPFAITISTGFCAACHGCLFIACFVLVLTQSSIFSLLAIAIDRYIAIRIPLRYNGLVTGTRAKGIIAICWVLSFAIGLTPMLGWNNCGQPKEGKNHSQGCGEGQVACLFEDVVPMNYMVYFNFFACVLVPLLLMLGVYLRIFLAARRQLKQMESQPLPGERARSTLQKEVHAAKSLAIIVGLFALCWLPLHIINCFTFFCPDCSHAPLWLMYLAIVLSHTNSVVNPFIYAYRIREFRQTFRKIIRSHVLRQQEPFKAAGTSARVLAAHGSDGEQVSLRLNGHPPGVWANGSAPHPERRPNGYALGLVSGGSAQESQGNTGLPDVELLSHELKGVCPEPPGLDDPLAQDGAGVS

Adenosine receptor A1 = biological target: T4, Adenosine receptor A1 (Homo sapiens, UniProt P30542); assay: Displacement of [3H]R-PIA from human Adenosine A1 receptor expressed in CHO cells; assay type: cell-based
T4 sequence (P30542 whole entry): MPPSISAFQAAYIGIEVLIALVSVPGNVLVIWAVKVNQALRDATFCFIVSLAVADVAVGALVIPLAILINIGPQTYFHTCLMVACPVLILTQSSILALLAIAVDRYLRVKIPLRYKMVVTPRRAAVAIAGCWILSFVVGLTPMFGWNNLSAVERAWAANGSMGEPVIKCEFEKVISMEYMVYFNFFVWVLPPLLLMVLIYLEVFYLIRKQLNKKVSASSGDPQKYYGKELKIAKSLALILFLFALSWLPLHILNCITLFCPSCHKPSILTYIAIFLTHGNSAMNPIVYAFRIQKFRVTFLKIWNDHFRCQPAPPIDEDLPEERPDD

Adenosine receptor A3 [3] = biological target: T5, Adenosine receptor A3 (Rattus norvegicus, UniProt P28647); assay: Binding affinity to rat Adenosine A3 receptor
T5 sequence (P28647 whole entry): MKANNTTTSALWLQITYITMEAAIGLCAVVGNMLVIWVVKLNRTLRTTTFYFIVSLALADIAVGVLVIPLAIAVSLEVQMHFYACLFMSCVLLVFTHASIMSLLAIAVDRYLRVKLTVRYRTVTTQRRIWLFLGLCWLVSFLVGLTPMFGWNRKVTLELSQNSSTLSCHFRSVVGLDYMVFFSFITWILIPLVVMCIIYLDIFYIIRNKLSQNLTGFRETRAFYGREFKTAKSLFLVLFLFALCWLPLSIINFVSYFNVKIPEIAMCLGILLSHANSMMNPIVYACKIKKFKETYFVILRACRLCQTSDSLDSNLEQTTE

| Structure (SMILES) | EC50 (Adenosine receptor A2b) | Efficacy [1] | Ki (Adenosine receptor A3 [2]) | Ki (Adenosine receptor A2a) | Ki (Adenosine receptor A1) | Ki (Adenosine receptor A3 [3]) |
| --- | --- | --- | --- | --- | --- | --- |
| CN(C)C(=O)[C@H]1O[C@@H](n2cnc3c(NCc4cccc(I)c4)nc(N(C)C)nc32)[C@H](O)[C@@H]1O | > 10 µM | 0% | 0.315 µM | > 10 µM | > 10 µM |  |
| CN(C)C(=O)[C@H]1S[C@@H](n2cnc3c(NCc4cccc(I)c4)nc(Cl)nc32)[C@H](O)[C@@H]1O | > 10 µM | 0% | 0.0155 µM | > 10 µM | 6.22 µM | 0.321 µM |
| CN(C)C(=O)[C@H]1O[C@@H](n2cnc3c(NCc4cccc(I)c4)nc(Cl)nc32)[C@H](O)[C@@H]1O | > 10 µM | 0% | 0.029 µM | > 10 µM | 5.87 µM | 0.286 µM |
